# According to ChEMBL document CHEMBL4014339, “Discovery of 1,4-Benzodiazepine-2,5-dione (BZD) Derivatives as Dual Nucleotide Binding Oligomerization Domain Containing 1/2 (NOD1/NOD2) Antagonists Sensitizing Paclitaxel (PTX) To Suppress Lewis Lung Carcinoma (LLC) Growth in Vivo” (J Med Chem, 2017):
# Active and inactive are the calls of the source. The rule behind the calls is not given here.
# Legend:
# [1] = target: T1, Nucleotide-binding oligomerization domain-containing protein 2 (Homo sapiens, UniProt Q9HC29); experiment: Antagonist activity at human NOD2 expressed in HEK-Blue cells assessed as inhibition of MDP-stimulated cell activation at 5 uM preincubated for 3 hrs followed by MDP addition measured after 20 hrs by SEAP reporter gene assay; type: cell-based
# [2] = target: T1, Nucleotide-binding oligomerization domain-containing protein 2; experiment: Antagonist activity at human NOD2 expressed in HEK-Blue cells assessed as inhibition of MDP-stimulated cell activation preincubated for 3 hrs followed by MDP addition measured after 20 hrs by SEAP reporter gene assay; type: cell-based
# In short: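 HEK-Blue hNOD1 or hNOD2 cells preincubated with compound 3 h, then stimulated 20 h with C12-iE-DAP 50 ng/mL (NOD1) or MDP 100 ng/mL (NOD2); SEAP in supernatant quantified. Primary screen at 10 μM, hits repeated in triplicate; IC50 from dose-response, mean ± SD (n = 3), only for compounds reaching ≥50% inhibition at the screening concentration.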
# [3] = target: Receptor-interacting serine/threonine-protein kinase 2 (Homo sapiens) (UniProt O43353); experiment: Inhibition of recombinant human N-terminal GST tagged RIPK2 (1 to 299 residues) expressed in baculovirus infected Sf9 insect cells assessed as decrease in MBP phosphorylation at 10 uM preincubated with compound followed by ATP addition measured after 60 mins by ADP-Glo assay
# [4] = target: T1, Nucleotide-binding oligomerization domain-containing protein 2; experiment: Inhibition of NOD2 in human PBMC-derived macrophages assessed as reduction in MDP-stimulated IL6 mRNA expression at 10 uM preincubated for 1 hr followed by MDP stimulation for 90 mins by RT-qPCR analysis
# In short: (§1)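 Human CD14+ monocytes from donor PBMC, differentiated 7 days with M-CSF 20 ng/mL to macrophages; 1.0 × 10^6 cells pretreated 1 h with compound (final 0.1% DMSO), then C12-iE-DAP 500 ng/mL or MDP 5 μg/mL for 90 min. IL-6/TNF-α mRNA by qRT-PCR, normalized to GAPDH; stimulated response set to 100%.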
# [5] = target: T2, Nucleotide-binding oligomerization domain-containing protein 1 (Homo sapiens) (UniProt Q9Y239); experiment: Inhibition of NOD1 in human PBMC-derived macrophages assessed as reduction in C12-iE-DAP-stimulated IL6 mRNA expression preincubated for 1 hr followed by C12-iE-DAP stimulation for 90 mins by RT-qPCR analysis; in short: as §1
# T2 sequence (whole entry): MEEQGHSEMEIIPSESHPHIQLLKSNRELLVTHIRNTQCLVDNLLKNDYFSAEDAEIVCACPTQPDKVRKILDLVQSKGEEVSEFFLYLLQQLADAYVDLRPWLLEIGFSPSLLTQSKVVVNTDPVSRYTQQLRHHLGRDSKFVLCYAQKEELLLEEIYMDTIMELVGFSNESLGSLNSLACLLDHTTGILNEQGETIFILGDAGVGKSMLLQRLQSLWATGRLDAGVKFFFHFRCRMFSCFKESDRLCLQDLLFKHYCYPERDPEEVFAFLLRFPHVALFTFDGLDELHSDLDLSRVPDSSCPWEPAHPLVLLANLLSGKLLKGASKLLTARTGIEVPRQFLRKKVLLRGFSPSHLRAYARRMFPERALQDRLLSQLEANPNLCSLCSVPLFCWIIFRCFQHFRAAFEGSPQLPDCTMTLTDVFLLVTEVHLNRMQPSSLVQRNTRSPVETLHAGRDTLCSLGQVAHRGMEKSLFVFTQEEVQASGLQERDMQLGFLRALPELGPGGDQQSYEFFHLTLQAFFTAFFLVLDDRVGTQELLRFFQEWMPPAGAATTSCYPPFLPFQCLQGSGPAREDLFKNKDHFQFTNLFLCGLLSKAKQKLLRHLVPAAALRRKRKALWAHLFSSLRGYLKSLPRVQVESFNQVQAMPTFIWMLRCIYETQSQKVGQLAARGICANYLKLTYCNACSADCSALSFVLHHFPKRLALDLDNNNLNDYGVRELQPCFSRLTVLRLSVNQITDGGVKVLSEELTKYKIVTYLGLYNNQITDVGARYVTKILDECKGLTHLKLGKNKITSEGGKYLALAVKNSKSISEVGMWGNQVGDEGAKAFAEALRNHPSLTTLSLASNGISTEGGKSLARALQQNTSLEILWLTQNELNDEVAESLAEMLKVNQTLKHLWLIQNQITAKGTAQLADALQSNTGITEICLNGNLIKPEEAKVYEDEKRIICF
# [6] = target: T1, Nucleotide-binding oligomerization domain-containing protein 2; experiment: Inhibition of NOD2 in human PBMC-derived macrophages assessed as reduction in MDP-stimulated IL6 mRNA expression preincubated for 1 hr followed by MDP stimulation for 90 mins by RT-qPCR analysis; in short: as §1
# [7] = test system: Lewis lung carcinoma cell line; experiment: Potentiation of paclitaxel-mediated antitumor activity against mouse LLC cells implanted in C57BL/6 mouse assessed as tumor weight inhibition at 20 mg/kg, iv administered daily measured 11 days after tumor implantation (reference value: 34.54 %); type: functional; settings: 264 h, read-out: TGI
# [8] = test system: Lewis lung carcinoma cell line; experiment: Antitumor activity against mouse LLC cells implanted in C57BL/6 mouse assessed as tumor weight inhibition at 20 mg/kg, iv administered daily measured 11 days after tumor implantation; type: functional, organism-based
# [9] = target: T2, Nucleotide-binding oligomerization domain-containing protein 1 (Homo sapiens); experiment: Inhibition of NOD1 in human PBMC-derived macrophages assessed as reduction in C12-iE-DAP-stimulated RIP2 phosphorylation at 1 to 10 uM preincubated for 1 hr followed by C12-iE-DAP stimulation for 45 mins by Western blot analysis
# [10] = target: T2, Nucleotide-binding oligomerization domain-containing protein 1 (Homo sapiens); experiment: Inhibition of NOD1 in human PBMC-derived macrophages assessed as reduction of C12-iE-DAP-mediated decrease in IkBalpha levels at 1 to 10 uM preincubated for 1 hr followed by C12-iE-DAP stimulation for 45 mins by Western blot analysis
# [11] = target: T1, Nucleotide-binding oligomerization domain-containing protein 2; experiment: Inhibition of human NOD2 expressed in HEK293 cells assessed as suppression of MDP-stimulated ERK phosphorylation preincubated for 1 hr followed by MDP stimulation measured after 1 hr by Western blot analysis
# [12] = target: T1, Nucleotide-binding oligomerization domain-containing protein 2; experiment: Inhibition of human NOD2 expressed in HEK293 cells assessed as suppression of MDP-stimulated p38 phosphorylation preincubated for 1 hr followed by MDP stimulation measured after 1 hr by Western blot analysis
# [13] = target: T1, Nucleotide-binding oligomerization domain-containing protein 2; experiment: Inhibition of NOD2 in human PBMC-derived macrophages assessed as reduction in MDP-stimulated JNK phosphorylation at 1 to 10 uM preincubated for 1 hr followed by MDP stimulation for 1 hr by Western blot analysis
# [14] = target: T1, Nucleotide-binding oligomerization domain-containing protein 2; experiment: Inhibition of NOD2 in human PBMC-derived macrophages assessed as reduction in MDP-stimulated ERK phosphorylation at 1 to 10 uM preincubated for 1 hr followed by MDP stimulation for 1 hr by Western blot analysis
# T1 sequence (Q9HC29 whole entry, the tested form may be a part): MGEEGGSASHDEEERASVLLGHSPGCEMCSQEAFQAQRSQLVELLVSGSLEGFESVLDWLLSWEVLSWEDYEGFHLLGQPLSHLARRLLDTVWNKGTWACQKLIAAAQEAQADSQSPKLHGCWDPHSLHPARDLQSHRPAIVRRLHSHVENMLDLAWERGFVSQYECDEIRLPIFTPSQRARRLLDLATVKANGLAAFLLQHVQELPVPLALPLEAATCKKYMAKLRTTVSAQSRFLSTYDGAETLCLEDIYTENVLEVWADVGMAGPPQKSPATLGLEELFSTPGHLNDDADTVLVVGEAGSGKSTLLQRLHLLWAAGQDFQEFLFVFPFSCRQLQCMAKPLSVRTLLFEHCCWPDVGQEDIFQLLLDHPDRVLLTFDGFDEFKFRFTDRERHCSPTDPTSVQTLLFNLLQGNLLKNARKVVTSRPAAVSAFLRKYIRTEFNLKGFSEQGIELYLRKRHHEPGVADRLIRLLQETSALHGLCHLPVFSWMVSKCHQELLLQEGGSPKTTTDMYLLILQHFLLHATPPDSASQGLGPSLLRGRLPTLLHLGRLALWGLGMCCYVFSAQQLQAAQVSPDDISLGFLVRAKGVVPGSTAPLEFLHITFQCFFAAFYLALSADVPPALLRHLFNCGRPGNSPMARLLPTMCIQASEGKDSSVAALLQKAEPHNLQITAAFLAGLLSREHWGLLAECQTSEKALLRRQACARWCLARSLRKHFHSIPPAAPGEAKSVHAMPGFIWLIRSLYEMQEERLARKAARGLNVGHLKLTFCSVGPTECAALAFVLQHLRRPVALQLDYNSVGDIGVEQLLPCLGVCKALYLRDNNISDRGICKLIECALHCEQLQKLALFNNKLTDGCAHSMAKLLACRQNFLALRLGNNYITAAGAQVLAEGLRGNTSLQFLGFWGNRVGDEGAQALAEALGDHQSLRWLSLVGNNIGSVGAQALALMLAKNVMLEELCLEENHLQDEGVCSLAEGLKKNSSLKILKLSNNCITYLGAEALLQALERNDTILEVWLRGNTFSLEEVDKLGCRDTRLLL
# Receptor-interacting serine/threonine-protein kinase 2 (Homo sapiens), sequence (O43353 whole entry, the tested form may be a part): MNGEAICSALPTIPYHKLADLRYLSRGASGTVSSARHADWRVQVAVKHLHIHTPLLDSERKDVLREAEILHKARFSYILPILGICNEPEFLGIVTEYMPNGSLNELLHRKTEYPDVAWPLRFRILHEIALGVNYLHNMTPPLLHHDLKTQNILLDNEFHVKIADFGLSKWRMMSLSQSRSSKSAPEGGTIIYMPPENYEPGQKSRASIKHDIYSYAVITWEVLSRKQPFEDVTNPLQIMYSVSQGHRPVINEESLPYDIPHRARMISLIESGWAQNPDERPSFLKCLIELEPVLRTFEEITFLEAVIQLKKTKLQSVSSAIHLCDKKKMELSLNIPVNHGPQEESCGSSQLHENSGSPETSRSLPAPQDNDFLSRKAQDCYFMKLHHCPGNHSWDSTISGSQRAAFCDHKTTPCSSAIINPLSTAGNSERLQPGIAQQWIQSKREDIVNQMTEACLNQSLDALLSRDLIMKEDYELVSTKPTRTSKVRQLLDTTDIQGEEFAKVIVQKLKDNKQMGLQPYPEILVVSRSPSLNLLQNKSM
smiles,measurement,setting,value
CCCNC(=O)CC[C@H]1NC(=O)c2cc(Oc3cccc(N(C)C)c3)c(NC(=O)COCc3ccccc3)cc2NC1=O,inhibition,[1],60.9%
same,IC50,[2],4.16 µM
same,inhibition,[3],inactive
same,inhibition,[4],Active
same,inhibition,[5],Dose-dependent effect
same,inhibition,[6],Dose-dependent effect
same,inhibition in vivo at 20 mg/kg,[7],67.3%
same,TGI,[8],inactive
same,inhibition,[9],Active
same,inhibition,[10],Active
same,inhibition,[11],Dose-dependent effect
same,inhibition,[12],Dose-dependent effect
same,inhibition,[13],Active
same,inhibition,[14],Active
